{
  "source": "ChEMBL document CHEMBL2177085",
  "about": "(J Med Chem, 2012)",
  "key": {"[1]": {"biological_target": "Glycogen synthase kinase-3 beta (Homo sapiens, UniProt P49841)", "sequence (P49841 whole entry)": "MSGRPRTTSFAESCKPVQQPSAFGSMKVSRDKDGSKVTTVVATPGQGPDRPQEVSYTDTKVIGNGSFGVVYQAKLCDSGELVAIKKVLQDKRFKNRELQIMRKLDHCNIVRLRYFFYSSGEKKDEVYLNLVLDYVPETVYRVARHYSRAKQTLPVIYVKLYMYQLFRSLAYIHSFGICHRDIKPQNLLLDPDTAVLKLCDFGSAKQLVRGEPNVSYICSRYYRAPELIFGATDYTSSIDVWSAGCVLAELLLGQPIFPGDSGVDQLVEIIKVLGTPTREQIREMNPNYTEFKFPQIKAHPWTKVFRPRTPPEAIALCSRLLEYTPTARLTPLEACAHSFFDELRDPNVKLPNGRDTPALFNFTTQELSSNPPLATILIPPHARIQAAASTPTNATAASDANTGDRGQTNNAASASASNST", "test": "Inhibition of GSK3beta", "method_in_brief": "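IC50 determined by a commercial kinase profiling service (Millipore IC50 Profiler); duplicate testing.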"}, "HUVEC": {"tested_on": "HUVEC", "test": "Induction of apoptosis in human HUVEC assessed as accumulation at subG1 phase at 0.79 uM incubated for 4 days by flow cytometry (reference value: 15.4 +/- 1.5%)", "assay_type": "functional"}, "[2]": {"biological_target": "Protein kinase C iota type (Homo sapiens) (UniProt P41743)", "test": "Inhibition of PKCiota assessed as enzyme residual activity at 10 uM relative to untreated control", "method_in_brief": "(§1)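 Residual kinase activity at 10 μM compound, determined by a commercial kinase profiling service (Millipore) across 15 kinases of different classes. Each compound tested in duplicate.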"}, "MKN-45 [3]": {"tested_on": "MKN-45", "test": "Cytotoxic activity against human MKN45 cells assessed as cell viability at 0.5 uM incubated for 5 days by MTT assay", "assay_type": "functional", "details": "MKN-45, 120 h, read-out: Activity", "method_in_brief": "(§2)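 MTT viability: exponentially growing cells, 10 000 viable cells/well in RPMI plated overnight, then exposed to test compounds for 3 days (HT-29, Molm-14) or 5 days (Mkn-45) at 37 °C, 5% CO2. MTT added for 4 h, then SDS/HCl solubilization overnight and absorbance read at 562 nm. Viability is expressed relative to untreated cells (100%). Triplicate.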"}, "[4]": {"biological_target": "CDK6/cyclin D3 (Homo sapiens) (UniProt P30281+Q00534)", "test": "Inhibition of CDK6/cyclinD3 assessed as enzyme residual activity at 10 uM relative to untreated control", "assay_type": "protein-complex assay", "method_in_brief": "as §1"}, "[5]": {"biological_target": "Protein kinase C alpha type (Homo sapiens) (UniProt P17252)", "test": "Inhibition of PKCalpha assessed as enzyme residual activity at 10 uM relative to untreated control", "method_in_brief": "as §1"}, "[6]": {"test": "Inhibition of angiogenesis in chick embryo model assessed as reduction in vessel growth at 26 nM incubated for 24 hrs", "assay_type": "functional, Gallus gallus", "method_in_brief": "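White leghorn eggs incubated at 37.5 °C, 62% humidity. At 70 h, albumen removed and shell windowed. From 75 h, 15 agarose pellets (from a 26 mM DMSO stock in 2% agarose; final concentration 26 nM) placed on the area vasculosa.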"}, "[7]": {"biological_target": "Protein kinase C epsilon type (Homo sapiens) (UniProt Q02156)", "sequence (Q02156 whole entry)": "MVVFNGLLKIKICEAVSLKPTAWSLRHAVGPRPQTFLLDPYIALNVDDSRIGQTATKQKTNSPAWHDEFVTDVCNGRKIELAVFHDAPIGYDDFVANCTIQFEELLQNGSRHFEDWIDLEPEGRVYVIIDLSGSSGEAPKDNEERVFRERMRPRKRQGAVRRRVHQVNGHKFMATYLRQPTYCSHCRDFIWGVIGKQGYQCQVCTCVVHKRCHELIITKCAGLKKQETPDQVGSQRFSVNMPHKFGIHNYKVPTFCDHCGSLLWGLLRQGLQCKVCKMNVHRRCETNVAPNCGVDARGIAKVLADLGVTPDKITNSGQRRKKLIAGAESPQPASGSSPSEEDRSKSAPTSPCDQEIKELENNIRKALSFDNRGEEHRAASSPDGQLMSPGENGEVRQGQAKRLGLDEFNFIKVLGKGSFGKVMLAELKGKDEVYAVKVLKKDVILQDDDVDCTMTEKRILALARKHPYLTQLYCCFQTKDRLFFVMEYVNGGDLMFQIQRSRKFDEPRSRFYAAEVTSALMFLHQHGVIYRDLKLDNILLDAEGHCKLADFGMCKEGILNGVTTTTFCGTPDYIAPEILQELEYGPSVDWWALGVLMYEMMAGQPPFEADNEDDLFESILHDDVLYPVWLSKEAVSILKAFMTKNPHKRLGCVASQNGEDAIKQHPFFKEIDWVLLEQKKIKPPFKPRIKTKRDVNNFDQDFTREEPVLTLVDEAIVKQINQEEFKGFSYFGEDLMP", "test": "Inhibition of PKCepsilon assessed as enzyme residual activity at 10 uM relative to untreated control", "method_in_brief": "as §1"}, "[8]": {"biological_target": "Cyclin-dependent kinase 2/cyclin A (Homo sapiens) (UniProt P24941+P20248+P78396)", "test": "Inhibition of CDK2/cyclinA assessed as enzyme residual activity at 10 uM relative to untreated control", "assay_type": "protein-complex assay", "method_in_brief": "as §1"}, "MKN-45 [9]": {"tested_on": "MKN-45", "test": "Induction of apoptosis in human MKN45 assessed as accumulation at subG1 phase at 15 uM incubated for 7 days by flow cytometry (reference value: 10.9 +/- 3.2%)", "assay_type": "functional"}, "[10]": {"biological_target": "RAF proto-oncogene serine/threonine-protein kinase (Homo sapiens) (UniProt P04049)", "sequence (P04049 whole entry)": "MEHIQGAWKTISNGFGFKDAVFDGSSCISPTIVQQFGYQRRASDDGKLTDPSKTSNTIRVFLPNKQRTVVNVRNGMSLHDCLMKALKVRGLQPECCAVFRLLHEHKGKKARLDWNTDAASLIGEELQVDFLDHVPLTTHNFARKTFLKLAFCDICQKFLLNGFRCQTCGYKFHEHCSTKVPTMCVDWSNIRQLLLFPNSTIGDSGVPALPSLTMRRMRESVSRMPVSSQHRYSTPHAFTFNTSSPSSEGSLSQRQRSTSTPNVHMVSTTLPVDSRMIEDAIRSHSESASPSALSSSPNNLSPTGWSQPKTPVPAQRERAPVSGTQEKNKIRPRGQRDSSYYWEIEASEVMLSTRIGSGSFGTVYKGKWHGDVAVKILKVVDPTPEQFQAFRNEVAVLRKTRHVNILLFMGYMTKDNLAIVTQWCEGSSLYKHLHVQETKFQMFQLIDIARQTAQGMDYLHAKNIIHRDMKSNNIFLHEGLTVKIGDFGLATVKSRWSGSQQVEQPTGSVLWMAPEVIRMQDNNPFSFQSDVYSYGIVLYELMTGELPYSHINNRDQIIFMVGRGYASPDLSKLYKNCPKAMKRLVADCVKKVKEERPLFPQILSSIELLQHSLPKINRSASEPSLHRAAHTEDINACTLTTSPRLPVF", "test": "Inhibition of c-RAF assessed as enzyme residual activity at 10 uM relative to untreated control", "method_in_brief": "as §1"}, "[11]": {"biological_target": "Angiopoietin-1 receptor (Homo sapiens) (UniProt Q02763)", "sequence (Q02763 whole entry)": "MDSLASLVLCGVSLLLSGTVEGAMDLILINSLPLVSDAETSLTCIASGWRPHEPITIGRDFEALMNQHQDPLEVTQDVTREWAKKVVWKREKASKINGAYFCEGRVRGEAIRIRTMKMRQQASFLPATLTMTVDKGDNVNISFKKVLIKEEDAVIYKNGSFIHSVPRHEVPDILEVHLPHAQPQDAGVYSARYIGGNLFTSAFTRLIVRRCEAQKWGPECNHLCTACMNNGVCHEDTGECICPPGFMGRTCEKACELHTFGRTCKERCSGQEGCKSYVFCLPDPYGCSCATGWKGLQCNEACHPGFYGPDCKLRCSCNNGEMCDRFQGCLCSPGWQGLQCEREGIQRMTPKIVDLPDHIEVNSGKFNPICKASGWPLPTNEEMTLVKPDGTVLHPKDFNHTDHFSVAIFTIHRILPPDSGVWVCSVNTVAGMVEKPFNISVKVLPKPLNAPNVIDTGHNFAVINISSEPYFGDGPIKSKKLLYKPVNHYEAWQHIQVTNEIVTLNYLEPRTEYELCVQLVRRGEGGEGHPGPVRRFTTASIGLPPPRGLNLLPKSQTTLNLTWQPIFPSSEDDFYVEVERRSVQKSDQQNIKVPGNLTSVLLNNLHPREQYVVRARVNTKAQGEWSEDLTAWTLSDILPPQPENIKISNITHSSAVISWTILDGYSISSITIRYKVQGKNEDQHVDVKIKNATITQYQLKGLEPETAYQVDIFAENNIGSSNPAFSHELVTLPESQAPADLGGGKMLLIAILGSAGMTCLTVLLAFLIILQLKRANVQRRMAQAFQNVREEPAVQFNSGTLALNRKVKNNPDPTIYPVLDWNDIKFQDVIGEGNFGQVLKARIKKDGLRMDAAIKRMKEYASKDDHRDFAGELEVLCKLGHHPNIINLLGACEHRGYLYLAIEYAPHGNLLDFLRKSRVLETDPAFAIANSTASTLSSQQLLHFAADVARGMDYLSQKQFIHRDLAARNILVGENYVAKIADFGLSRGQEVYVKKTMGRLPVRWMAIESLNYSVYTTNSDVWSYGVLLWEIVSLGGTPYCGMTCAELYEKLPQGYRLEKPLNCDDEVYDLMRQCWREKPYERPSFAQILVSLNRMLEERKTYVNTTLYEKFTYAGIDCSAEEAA", "test": "Inhibition of TIE2 assessed as enzyme residual activity at 10 uM relative to untreated control", "method_in_brief": "as §1"}, "[12]": {"biological_target": "Hepatocyte growth factor receptor (Homo sapiens) (UniProt P08581)", "sequence (P08581 whole entry)": "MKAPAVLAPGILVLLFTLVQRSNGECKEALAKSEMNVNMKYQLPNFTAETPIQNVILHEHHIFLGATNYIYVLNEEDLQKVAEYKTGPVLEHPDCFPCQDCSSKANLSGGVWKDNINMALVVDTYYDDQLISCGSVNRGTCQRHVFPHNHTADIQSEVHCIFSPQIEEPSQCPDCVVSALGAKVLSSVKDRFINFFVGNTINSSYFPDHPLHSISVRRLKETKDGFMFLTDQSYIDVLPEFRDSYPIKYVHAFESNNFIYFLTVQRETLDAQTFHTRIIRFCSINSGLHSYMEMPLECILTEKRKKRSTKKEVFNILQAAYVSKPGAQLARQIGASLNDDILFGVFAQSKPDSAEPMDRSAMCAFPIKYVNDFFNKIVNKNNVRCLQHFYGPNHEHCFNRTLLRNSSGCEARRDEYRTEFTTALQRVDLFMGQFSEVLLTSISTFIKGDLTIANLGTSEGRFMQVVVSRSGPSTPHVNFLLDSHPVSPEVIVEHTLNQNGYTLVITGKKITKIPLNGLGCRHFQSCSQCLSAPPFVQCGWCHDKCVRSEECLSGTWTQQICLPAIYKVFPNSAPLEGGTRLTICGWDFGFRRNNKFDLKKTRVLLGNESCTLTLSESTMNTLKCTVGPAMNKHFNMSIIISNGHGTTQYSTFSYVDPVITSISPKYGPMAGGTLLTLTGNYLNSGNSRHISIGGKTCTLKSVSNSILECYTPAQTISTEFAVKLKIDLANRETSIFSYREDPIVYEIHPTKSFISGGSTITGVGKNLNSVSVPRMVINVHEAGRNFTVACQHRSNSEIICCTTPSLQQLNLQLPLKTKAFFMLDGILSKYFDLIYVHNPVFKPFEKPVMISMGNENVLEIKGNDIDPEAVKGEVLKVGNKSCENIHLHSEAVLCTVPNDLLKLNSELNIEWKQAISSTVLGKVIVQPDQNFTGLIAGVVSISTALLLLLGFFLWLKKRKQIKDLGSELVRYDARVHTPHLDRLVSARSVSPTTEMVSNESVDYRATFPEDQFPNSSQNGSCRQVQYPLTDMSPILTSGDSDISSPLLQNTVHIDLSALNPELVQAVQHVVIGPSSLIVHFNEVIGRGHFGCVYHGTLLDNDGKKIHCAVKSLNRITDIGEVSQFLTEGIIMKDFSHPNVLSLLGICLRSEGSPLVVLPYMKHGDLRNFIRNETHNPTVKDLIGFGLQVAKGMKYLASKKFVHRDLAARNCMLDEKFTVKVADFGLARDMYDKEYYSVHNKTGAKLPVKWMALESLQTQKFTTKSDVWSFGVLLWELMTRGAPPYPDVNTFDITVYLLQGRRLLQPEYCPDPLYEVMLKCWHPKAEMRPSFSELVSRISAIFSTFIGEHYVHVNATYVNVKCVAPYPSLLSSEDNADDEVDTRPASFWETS", "test": "Inhibition of MET assessed as enzyme residual activity at 10 uM relative to untreated control", "method_in_brief": "as §1"}, "MKN-45 [13]": {"tested_on": "MKN-45", "test": "Induction of apoptosis in human MKN45 assessed as accumulation at subG1 phase at 1 uM incubated for 7 days by flow cytometry (reference value: 10.9 +/- 3.2%)", "assay_type": "functional"}, "MOLM-14 [14]": {"tested_on": "MOLM-14", "test": "Cytotoxic activity against human MOLM14 cells assessed as cell viability at 10 uM incubated for 3 days by MTT assay", "assay_type": "functional", "details": "MOLM-14, 72 h, read-out: Activity", "method_in_brief": "as §2"}, "[15]": {"biological_target": "Epidermal growth factor receptor (Homo sapiens) (UniProt P00533)", "test": "Inhibition of EGFR assessed as enzyme residual activity at 10 uM relative to untreated control", "method_in_brief": "as §1"}, "MKN-45 [16]": {"tested_on": "MKN-45", "test": "Induction of apoptosis in human MKN45 assessed as accumulation at subG1 phase at 5 uM incubated for 7 days by flow cytometry (reference value: 10.9 +/- 3.2%)", "assay_type": "functional"}, "MOLM-14 [17]": {"tested_on": "MOLM-14", "test": "Cytotoxic activity against human MOLM14 cells assessed as cell viability at 1 uM incubated for 3 days by MTT assay", "assay_type": "functional", "details": "MOLM-14, 72 h, read-out: Activity", "method_in_brief": "as §2"}, "[18]": {"biological_target": "Vascular endothelial growth factor receptor 2 (Homo sapiens, UniProt P35968)", "test": "Inhibition of VEGFR2 assessed as enzyme residual activity at 10 uM relative to untreated control", "method_in_brief": "as §1"}, "[19]": {"biological_target": "T1, Receptor-type tyrosine-protein kinase FLT3 (Homo sapiens, UniProt P36888)", "T1 sequence (P36888 whole entry)": "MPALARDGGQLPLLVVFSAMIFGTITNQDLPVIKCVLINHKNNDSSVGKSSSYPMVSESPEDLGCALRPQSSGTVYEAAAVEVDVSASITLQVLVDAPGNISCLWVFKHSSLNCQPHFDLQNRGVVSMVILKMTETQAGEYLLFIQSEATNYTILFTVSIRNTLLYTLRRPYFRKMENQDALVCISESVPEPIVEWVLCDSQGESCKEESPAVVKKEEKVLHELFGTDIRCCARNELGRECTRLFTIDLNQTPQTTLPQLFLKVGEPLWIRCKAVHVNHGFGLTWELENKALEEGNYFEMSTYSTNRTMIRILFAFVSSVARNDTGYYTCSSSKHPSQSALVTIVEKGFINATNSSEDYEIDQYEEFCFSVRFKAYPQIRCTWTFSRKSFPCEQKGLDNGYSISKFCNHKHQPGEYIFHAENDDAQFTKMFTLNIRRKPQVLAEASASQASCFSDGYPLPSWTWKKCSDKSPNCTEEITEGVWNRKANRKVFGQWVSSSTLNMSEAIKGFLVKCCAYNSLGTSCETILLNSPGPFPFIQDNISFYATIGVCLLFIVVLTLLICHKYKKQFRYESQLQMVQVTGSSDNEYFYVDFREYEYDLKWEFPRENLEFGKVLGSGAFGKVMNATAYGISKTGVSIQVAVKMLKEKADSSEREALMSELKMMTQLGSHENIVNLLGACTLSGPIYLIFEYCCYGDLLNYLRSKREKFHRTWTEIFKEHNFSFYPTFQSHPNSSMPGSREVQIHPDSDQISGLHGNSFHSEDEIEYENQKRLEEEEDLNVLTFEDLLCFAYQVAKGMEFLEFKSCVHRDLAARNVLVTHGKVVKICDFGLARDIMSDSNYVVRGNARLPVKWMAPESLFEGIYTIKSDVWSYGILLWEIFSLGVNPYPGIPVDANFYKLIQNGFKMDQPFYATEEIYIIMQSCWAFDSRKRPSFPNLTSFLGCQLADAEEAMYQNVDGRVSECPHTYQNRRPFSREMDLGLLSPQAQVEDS", "test": "Inhibition of FLT3", "method_in_brief": "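Run as an outsourced kinase profiling service (Millipore IC50 Profiler), with the protocol referred to the provider. Gives IC50 values and residual activity at 10 μM test compound. Compounds tested in duplicate.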"}, "MKN-45 [20]": {"tested_on": "MKN-45", "test": "Cytotoxic activity against human MKN45 cells assessed as cell viability at 1 uM incubated for 5 days by MTT assay", "assay_type": "functional", "details": "MKN-45, 120 h, read-out: Activity", "method_in_brief": "as §2"}, "MKN-45 [21]": {"tested_on": "MKN-45", "test": "Cytotoxic activity against human MKN45 cells assessed as cell viability at 10 uM incubated for 5 days by MTT assay", "assay_type": "functional", "details": "MKN-45, 120 h, read-out: Activity", "method_in_brief": "as §2"}},
  "data": [
    {"compound": "COc1cc(C2=C(c3c[nH]c4cnccc34)C(=O)NC2=O)cc(OC)c1OC", "values": [
      {"measurement": "IC50", "setting": "[1]", "value": 9, "unit": "nM"},
      {"measurement": "Activity", "setting": "HUVEC", "value": 48, "unit": "%"},
      {"measurement": "Activity", "setting": "[2]", "value": 99, "unit": "%"},
      {"measurement": "viability at 0.5 µM", "setting": "MKN-45 [3]", "value": 99.2, "unit": "%"},
      {"measurement": "Activity", "setting": "[4]", "value": 103, "unit": "%"},
      {"measurement": "Activity", "setting": "[5]", "value": 80, "unit": "%"},
      {"measurement": "inhibition (INH)", "setting": "[6]", "value": 32, "unit": "%"},
      {"measurement": "Activity", "setting": "[7]", "value": 75, "unit": "%"},
      {"measurement": "Activity", "setting": "[8]", "value": 88, "unit": "%"},
      {"measurement": "Activity", "setting": "MKN-45 [9]", "value": 22.9, "unit": "%"},
      {"measurement": "Activity", "setting": "[10]", "value": 117, "unit": "%"},
      {"measurement": "Activity", "setting": "[11]", "value": 116, "unit": "%"},
      {"measurement": "Activity", "setting": "[12]", "value": 83, "unit": "%"},
      {"measurement": "Activity", "setting": "MKN-45 [13]", "value": 12.8, "unit": "%"},
      {"measurement": "viability at 10 µM", "setting": "MOLM-14 [14]", "value": 9.35, "unit": "%"},
      {"measurement": "Activity", "setting": "[15]", "value": 111, "unit": "%"},
      {"measurement": "Activity", "setting": "MKN-45 [16]", "value": 15.8, "unit": "%"},
      {"measurement": "viability at 1 µM", "setting": "MOLM-14 [17]", "value": 54.2, "unit": "%"},
      {"measurement": "Activity", "setting": "[18]", "value": 1, "unit": "%"},
      {"measurement": "IC50", "setting": "[19]", "value": 18, "unit": "nM"},
      {"measurement": "viability at 1 µM", "setting": "MKN-45 [20]", "value": 107, "unit": "%"},
      {"measurement": "viability at 10 µM", "setting": "MKN-45 [21]", "value": 108, "unit": "%"}
    ]}
  ]
}
